# Tests used:
# [1] = Cytotoxicity against human RPMI18226 cells after 72 hrs by MTT assay; format: functional, cell-based; details: RPMI18226, 72 h
# How it was run: (§1)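 MTT growth assay: 3000 cells per well seeded, after 24 h exposed to 10 drug concentrations for 72 h, then MTT (5 mg/mL stock) 4 h at 37 °C. Formazan dissolved in DMSO, absorbance at 540 nm. Points in triplicate; IC50 is mean of at least three independent determinations. Cells grown at 37 °C, 5% CO2 with FBS.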
# [2] = test system: BXPC-3; experiment: Cytotoxicity against human BxPC3 cells after 72 hrs by MTT assay; format: functional, cell-based; details: BXPC-3, 72 h; how it was run: as §1
# [3] = Systemic clearance in Sprague-Dawley rat at 1 mg/kg, iv; format: ADME, organism-based; set-up: dose 1 mg/kg, route intravenous; details: in vivo
# How it was run: (§2)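 Male SD rats given single 1.0 mg/kg iv bolus of solution (0.5 mg/mL) in 1% ethanol, 1% Tween80, 98% buffered saline. Heparinized blood samples (n = 4) centrifuged 4000 rpm, 5 min, 4 °C; plasma concentrations used to derive PK parameters.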
# [4] = Terminal half life in Sprague-Dawley rat at 1 mg/kg, iv; format: ADME, organism-based; set-up: dose 1 mg/kg, route intravenous; details: in vivo; how it was run: as §2
# [5] = test system: Rattus norvegicus; experiment: Toxicity in Sprague-Dawley rat assessed as incidence of mortality at 1 mg/kg, ig after 10 hrs; format: organism-based; set-up: dose 1 mg/kg, route intragastric; details: in vivo, po
# How it was run: (§3)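 Male SD rats dosed once at 1.0 mg/kg, iv bolus or intragastric, during the PK study. Dosing solution 0.5 mg/mL in 1% ethanol, 1% Tween80, 98% buffered saline. Animals observed for death and toxic reactions over 10 h. n = 4 per PK group.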
# [6] = test system: HL-60; experiment: Cytotoxicity against human HL60 cells after 72 hrs by MTT assay; format: functional, cell-based; details: HL-60, 72 h; how it was run: as §1
# [7] = Inhibition of human 20S proteasome chymotrypsin-like activity by fluorimetric assay; details: read-out: IC50
# How it was run: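 Human 20S proteasome preincubated with test compound, then Suc-Leu-Leu-Val-Tyr-AMC hydrolysis monitored 1 h at 37 °C by fluorescence (excitation 360 nm, 465 nm). Buffer pH 7.5: 20 mM Tris, 1 mM DTT, 10% glycerol, 0.02% (w/v) SDS; DMSO 3% (v/v) final. IC50 from five concentrations, each in duplicate; bortezomib standard.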
# [8] = test system: SW480; experiment: Cytotoxicity against human SW480 cells after 72 hrs by MTT assay; format: functional, cell-based; details: SW480, 72 h; how it was run: as §1
# [9] = Apparent volume of distribution in Sprague-Dawley rat at 1 mg/kg, iv; format: ADME, organism-based; set-up: dose 1 mg/kg, route intravenous; details: in vivo, read-out: Vz; how it was run: as §2
# [10] = test system: HepG2; experiment: Cytotoxicity against human HepG2 cells after 72 hrs by MTT assay; format: functional, cell-based; details: HepG2, 72 h; how it was run: as §1
# [11] = test system: SK-OV-3; experiment: Cytotoxicity against human SKOV3 cells after 72 hrs by MTT assay; format: functional, cell-based; details: SK-OV-3, 72 h; how it was run: as §1
# [12] = Tmax in Sprague-Dawley rat at 1 mg/kg, iv; format: ADME, organism-based; set-up: dose 1 mg/kg, route intravenous; details: in vivo; how it was run: as §2
# [13] = test system: Rattus norvegicus; experiment: Toxicity in Sprague-Dawley rat assessed as incidence of mortality at 1 mg/kg, iv after 10 hrs; format: organism-based; set-up: dose 1 mg/kg, route intravenous; details: in vivo; how it was run: as §3
# [14] = test system: PC-3; experiment: Cytotoxicity against human PC3 cells after 72 hrs by MTT assay; format: functional, cell-based; details: PC-3, 72 h; how it was run: as §1
# [15] = test system: A549; experiment: Cytotoxicity against human A549 cells after 72 hrs by MTT assay; format: functional, cell-based; details: A549, 72 h; how it was run: as §1
# [16] = AUC (0-t) in Sprague-Dawley rat at 1 mg/kg, iv; format: ADME, organism-based; set-up: dose 1 mg/kg, route intravenous; details: plasma; how it was run: as §2
# [17] = Mean residence time (0-t) in Sprague-Dawley rat at 1 mg/kg, iv; format: ADME, organism-based; set-up: dose 1 mg/kg, route intravenous; details: in vivo; how it was run: as §2
# [18] = Cmax in Sprague-Dawley rat at 1 mg/kg, iv; format: ADME, organism-based; set-up: dose 1 mg/kg, route intravenous; details: in vivo; how it was run: as §2
smiles,measurement,setting,value
CC(C)C[C@H](NC(=O)CC(NC(=O)c1ccc2ccccc2c1)c1cccc(F)c1)B(O)O (stereo partly drawn),IC50,[1],330 nM
same,IC50,[2],3540 nM
same,clearance,[3],9.6 mL/min/kg
same,half-life,[4],4.5 h
same,Activity,[5],Non-toxic
same,IC50,[6],530 nM
same,IC50,[7],3.01 nM
same,IC50,[8],2380 nM
same,Vd,[9],3.9 L/kg
same,IC50,[10],6990 nM
same,IC50,[11],8770 nM
same,Tmax,[12],1.8 min
same,Activity,[13],Non-toxic
same,IC50,[14],2990 nM
same,IC50,[15],2020 nM
same,AUC(0-t),[16],1710 ng·h/mL
same,MRT last,[17],1.4 h
same,Cmax,[18],5790 ng/mL

# Reference: ChEMBL document CHEMBL1629441, “Synthesis, in vitro and in vivo biological evaluation, and comprehensive understanding of structure-activity relationships of dipeptidyl boronic acid proteasome inhibitors constructed from β-amino acids” (J Med Chem, 2010)
